In the M2OR odorant receptor database:
Changes are numbered by the printed parent chain.

What was measured:
Conditions in all cases: stereoisomer not certain
[1] = tested on: O52J3 T77A V128I Q141L
How it was run: (§1)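 Assay methods differ from source to source, frequently being transient luciferase assays in mammalian cell lines. For each receptor–molecule pair, the label responsive (active) applies when the original authors judged the measured signal statistically different from baseline, and non-responsive (inactive) applies otherwise.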

[2] = tested on: T1, O52K1 A119T A149T
T1 sequence (whole entry): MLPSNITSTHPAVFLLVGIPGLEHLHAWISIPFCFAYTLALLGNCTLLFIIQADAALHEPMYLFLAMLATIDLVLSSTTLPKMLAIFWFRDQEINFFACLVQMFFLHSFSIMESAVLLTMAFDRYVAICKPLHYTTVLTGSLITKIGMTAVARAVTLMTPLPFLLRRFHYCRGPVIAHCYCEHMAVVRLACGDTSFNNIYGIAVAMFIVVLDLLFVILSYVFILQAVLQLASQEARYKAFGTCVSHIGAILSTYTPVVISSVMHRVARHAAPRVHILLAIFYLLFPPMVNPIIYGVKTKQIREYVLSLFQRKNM
How it was run: as §1

[3] = tested on: T2, O52K1 Q52R
T2 sequence (whole entry): T1 sequence (whole entry) with Q52R, T119A, T149A
How it was run: as §1

[4] = tested on: T3, O52L1
T3 sequence (whole entry): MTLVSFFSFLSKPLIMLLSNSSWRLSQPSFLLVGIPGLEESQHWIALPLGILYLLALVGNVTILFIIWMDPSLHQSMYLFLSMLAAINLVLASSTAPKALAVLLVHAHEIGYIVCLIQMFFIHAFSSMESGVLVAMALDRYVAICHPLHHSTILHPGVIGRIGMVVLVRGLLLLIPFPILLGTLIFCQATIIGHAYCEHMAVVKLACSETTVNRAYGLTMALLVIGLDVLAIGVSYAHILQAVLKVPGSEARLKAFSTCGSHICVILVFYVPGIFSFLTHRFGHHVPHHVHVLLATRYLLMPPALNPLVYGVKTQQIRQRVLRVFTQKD
How it was run: as §1

[5] = tested on: T4, O52M1 S305R
T4 sequence (whole entry): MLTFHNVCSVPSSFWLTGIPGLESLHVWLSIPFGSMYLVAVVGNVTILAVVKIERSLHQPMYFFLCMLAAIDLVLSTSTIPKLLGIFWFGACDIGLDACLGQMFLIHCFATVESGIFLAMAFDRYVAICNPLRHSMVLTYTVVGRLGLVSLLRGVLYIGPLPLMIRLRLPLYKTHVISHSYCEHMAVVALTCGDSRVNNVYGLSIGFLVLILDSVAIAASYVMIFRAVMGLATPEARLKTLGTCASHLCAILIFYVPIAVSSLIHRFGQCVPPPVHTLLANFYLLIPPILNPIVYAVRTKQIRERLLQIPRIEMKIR
How it was run: as §1

[6] = tested on: T5, O52N1 R167C F247I
T5 sequence (whole entry): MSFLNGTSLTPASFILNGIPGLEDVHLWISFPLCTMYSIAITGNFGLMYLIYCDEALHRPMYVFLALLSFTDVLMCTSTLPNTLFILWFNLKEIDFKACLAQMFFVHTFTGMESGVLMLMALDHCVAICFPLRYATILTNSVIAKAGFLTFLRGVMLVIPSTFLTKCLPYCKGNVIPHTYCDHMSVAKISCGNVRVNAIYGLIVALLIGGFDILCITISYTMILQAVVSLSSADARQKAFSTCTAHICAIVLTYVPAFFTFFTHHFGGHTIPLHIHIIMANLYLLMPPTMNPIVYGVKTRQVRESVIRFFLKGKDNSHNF
How it was run: as §1

[7] = tested on: T6, O52N2 S249A H264R
T6 sequence (whole entry): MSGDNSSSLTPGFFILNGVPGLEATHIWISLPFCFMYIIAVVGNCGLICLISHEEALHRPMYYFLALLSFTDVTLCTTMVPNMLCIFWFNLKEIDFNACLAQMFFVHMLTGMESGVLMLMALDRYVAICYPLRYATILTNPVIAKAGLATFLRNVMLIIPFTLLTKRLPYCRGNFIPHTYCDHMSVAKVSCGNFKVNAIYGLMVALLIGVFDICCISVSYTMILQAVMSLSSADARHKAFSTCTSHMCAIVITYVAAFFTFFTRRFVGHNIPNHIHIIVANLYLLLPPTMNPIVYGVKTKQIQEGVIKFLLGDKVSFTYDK
How it was run: as §1

[8] = tested on: T7, O52W1 H239R L254Q
T7 sequence (whole entry): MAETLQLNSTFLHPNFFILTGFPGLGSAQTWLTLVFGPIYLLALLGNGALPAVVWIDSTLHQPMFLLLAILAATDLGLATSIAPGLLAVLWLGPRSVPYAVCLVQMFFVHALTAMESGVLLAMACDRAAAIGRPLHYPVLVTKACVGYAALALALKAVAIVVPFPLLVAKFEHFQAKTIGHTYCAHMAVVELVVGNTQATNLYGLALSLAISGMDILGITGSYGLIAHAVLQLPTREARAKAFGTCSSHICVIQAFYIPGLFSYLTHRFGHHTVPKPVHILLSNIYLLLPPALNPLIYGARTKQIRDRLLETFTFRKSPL
How it was run: as §1

[9] = tested on: T8, O56A3
T8 sequence (whole entry): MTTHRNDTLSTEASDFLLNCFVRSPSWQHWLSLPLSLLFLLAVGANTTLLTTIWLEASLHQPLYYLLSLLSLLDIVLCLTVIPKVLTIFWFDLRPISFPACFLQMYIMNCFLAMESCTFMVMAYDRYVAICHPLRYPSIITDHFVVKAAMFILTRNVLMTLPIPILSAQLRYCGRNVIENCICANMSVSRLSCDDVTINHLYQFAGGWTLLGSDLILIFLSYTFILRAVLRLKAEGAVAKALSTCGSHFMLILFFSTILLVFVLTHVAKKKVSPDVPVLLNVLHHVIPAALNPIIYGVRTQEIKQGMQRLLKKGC
How it was run: as §1

[10] = tested on: T9, O56A4 I247A
T9 sequence (whole entry): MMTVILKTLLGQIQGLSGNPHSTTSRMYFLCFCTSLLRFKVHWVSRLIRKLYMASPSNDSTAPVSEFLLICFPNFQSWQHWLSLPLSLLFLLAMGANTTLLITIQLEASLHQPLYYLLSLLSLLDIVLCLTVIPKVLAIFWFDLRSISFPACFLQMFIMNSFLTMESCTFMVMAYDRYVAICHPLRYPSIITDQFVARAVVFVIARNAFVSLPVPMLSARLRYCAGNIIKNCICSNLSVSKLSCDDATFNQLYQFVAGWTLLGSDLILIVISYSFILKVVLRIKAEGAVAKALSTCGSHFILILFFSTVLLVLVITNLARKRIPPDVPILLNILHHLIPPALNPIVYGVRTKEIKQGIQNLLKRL
How it was run: as §1

[11] = tested on: T10, O56A4 I247V
T10 sequence (whole entry): T9 sequence (whole entry) with A247V
How it was run: as §1

[12] = tested on: T11, O56A4
T11 sequence (whole entry): T9 sequence (whole entry) with A247I
How it was run: as §1

[13] = tested on: T12, O56A5 V104L
T12 sequence (whole entry): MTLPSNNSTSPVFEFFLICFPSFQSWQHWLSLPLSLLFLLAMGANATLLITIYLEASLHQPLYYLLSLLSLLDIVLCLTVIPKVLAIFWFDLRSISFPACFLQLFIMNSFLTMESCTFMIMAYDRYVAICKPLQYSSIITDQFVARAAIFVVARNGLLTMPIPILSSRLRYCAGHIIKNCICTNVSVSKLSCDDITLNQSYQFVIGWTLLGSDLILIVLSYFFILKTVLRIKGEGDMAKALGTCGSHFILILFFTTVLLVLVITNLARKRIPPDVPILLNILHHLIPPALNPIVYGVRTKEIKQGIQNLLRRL
How it was run: as §1

[14] = tested on: T13, O56B1 C106R L214F
T13 sequence (whole entry): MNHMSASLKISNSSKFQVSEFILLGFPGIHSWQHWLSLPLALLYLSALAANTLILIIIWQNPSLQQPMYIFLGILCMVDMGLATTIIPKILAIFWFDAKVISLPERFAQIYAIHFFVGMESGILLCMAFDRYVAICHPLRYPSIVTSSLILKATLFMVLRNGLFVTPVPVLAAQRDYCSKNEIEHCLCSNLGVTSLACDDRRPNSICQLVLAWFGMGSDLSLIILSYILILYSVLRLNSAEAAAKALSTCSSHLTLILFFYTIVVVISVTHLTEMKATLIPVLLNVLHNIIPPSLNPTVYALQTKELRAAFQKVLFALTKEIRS
How it was run: as §1

[15] = tested on: T14, O56B1 L214F
T14 sequence (whole entry): T13 sequence (whole entry) with R106C
How it was run: as §1

[16] = tested on: T15, O56B4
T15 sequence (whole entry): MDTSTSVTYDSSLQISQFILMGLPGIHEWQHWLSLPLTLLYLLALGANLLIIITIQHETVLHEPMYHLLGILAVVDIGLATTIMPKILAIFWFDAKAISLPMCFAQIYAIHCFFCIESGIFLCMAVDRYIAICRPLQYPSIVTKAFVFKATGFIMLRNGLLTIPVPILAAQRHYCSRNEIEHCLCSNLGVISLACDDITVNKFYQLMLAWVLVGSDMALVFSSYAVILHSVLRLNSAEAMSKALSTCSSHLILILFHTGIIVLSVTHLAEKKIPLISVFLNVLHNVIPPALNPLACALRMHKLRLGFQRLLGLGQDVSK
How it was run: as §1

[17] = tested on: T16, O5AC2
T16 sequence (whole entry): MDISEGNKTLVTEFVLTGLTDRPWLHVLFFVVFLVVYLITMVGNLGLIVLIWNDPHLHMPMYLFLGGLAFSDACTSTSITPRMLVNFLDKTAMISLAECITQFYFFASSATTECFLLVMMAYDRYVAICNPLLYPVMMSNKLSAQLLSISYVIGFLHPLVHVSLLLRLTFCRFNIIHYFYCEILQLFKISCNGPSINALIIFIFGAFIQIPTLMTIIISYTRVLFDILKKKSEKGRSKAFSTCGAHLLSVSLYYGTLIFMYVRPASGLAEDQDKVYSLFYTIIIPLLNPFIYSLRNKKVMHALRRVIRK
How it was run: as §1

[18] = tested on: T17, O5AK2 M92I
T17 sequence (whole entry): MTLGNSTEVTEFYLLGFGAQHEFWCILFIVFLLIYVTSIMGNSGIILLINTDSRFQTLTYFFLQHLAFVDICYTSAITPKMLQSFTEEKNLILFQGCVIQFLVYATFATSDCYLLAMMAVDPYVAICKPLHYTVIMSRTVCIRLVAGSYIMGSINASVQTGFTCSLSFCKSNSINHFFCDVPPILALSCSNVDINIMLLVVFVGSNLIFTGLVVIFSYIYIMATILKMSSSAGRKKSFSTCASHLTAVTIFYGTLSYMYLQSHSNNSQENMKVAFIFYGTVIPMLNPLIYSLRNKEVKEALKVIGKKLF
How it was run: as §1

[19] = tested on: T18, O5AN1 C142Y L289F
T18 sequence (whole entry): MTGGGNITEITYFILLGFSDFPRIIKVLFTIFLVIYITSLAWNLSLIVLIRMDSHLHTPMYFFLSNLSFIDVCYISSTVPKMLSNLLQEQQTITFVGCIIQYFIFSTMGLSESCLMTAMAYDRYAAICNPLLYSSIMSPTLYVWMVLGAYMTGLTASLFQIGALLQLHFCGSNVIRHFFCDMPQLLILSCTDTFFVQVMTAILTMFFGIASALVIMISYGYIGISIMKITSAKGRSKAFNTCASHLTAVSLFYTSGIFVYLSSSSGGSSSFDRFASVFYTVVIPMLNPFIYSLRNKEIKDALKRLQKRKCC
How it was run: as §1

[20] = tested on: T19, O5AN1 L289F
T19 sequence (whole entry): T18 sequence (whole entry) with Y142C
How it was run: as §1

Measured: odorant receptor agonist call

CCCC(S)CCOC(C)=O (stereo not drawn)
inactive: all assays above

CCC1OC(C)=C(O)C1=O (stereo not drawn)
inactive: all assays above

CCC1OC(=O)C(O)=C1C (stereo not drawn)
inactive: all assays above

CCCCCCC=CCCC=O
not listed: [4] | [12]
inactive: all other assays above
